The record followed here is ChEMBL document CHEMBL1144504, “Antitumor studies. Part 1: design, synthesis, antitumor activity, and AutoDock study of 2-deoxo-2-phenyl-5-deazaflavins and 2-deoxo-2-phenylflavin-5-oxides as a new class of antitumor agents” (Bioorg Med Chem, 2007).

In one assay the test system is KB. The experiment in a line: Growth inhibition of human KB cells by MTT assay. In kind it is functional, cell-based. The procedure, abridged: (§1)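 5×10^3 cells per well seeded with compound added simultaneously, triplicate wells, 72 h at 37 °C in humidified 5% CO2. MTT (5 mg/mL stock in Ca/Mg-free PBS) added for a further 4 h at 37 °C. Formazan solubilized in 0.02 N HCl/50% DMF/20% SDS, OD570 read. Inhibition (%) = (1 − T/C) × 100 against mean control; IC50 taken from dose–response curve.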

For a further assay, the system named is CCRF-HSB-2. The assay can be described thus: Growth inhibition of human CCRF-HSB-2 cells by MTT assay. In kind it is functional, cell-based. The procedure, abridged:
as §1

Another assay relates to NCI-H460. The experiment in a line: Growth inhibition of human NCI-H460 cells by MTT assay. In kind it is functional, cell-based. The procedure, abridged:
as §1

For another assay, the system named is HCT-116. The assay can be described thus: Growth inhibition of human HCT116 cells by MTT assay. In kind it is functional, cell-based. In outline:
as §1

Assay [1] concerns A-431. The experiment in a line: Growth inhibition of human A431 cells by MTT assay. In kind it is functional, cell-based. The procedure, abridged: as §1
Assay [2] deals with A-431. The experiment in a line: Antitumor activity against human A431 xenograft in intratumorally dosed BALB/c nude mouse at 25 mg/kg after 17 days relative control. In kind it is functional. The procedure, abridged:
(§2)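 A431 implanted subcutaneously in BALB/c nude mice; dosing begins (day 1) when tumors reach 100–300 mm3. Compound suspended in 0.5% gum arabic. Intratumoral: five daily doses per week for 3 weeks (days 1-5, 8-12, 15-19). Intraperitoneal and oral: daily for 10 days (days 1-10). Tumor length a and width b measured 2–3 times weekly; volume = a×b²/2; T/C % = (Tn/T1)×100/(Cn/C1).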

In assay [3] the test system is Mus musculus. The assay can be described thus: Weight change in intratumorally dosed BALB/c nude mouse bearing human A431 cells at 25 mg/kg after 17 days. The assay is classed as functional, A-431. The procedure, abridged:
(§3)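 BALB/c nude mice bearing subcutaneous A431 tumors, dosed from the day tumors reach 100–300 mm3. Vehicle: 0.5% gum arabic suspension. Intratumoral schedule: days 1-5, 8-12, 15-19. Intraperitoneal and oral schedule: daily, days 1-10. Body weight change in g recorded at 17 days (it), 10 days (ip) or 18 days (po) after treatment.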

In assay [4] the test system is A-431. The assay can be described thus: Antitumor activity against human A431 xenograft in BALB/c nude mouse at 75 mg/kg, po after 18 days relative control. In kind it is functional. The procedure, abridged: as §2
In assay [5] the test system is Mus musculus. The experiment in a line: Weight change in human […] A431 xenografted BALB/c nude mouse at 75 mg/kg, po after 18 days. The assay is classed as functional. The procedure, abridged: as §3
Assay [6] concerns Mus musculus. The experiment in a line: Weight change in human A431 xenografted BALB/c nude mouse at 150 mg/kg, po after 18 days. In kind it is functional. The procedure, abridged: as §3
For assay [7], the system named is A-431. The assay can be described thus: Antitumor activity against human A431 xenograft in BALB/c nude mouse at 100 mg/kg, ip after 10 days relative control. To be noted: route intraperitoneal. The assay is classed as functional. The procedure, abridged:
as §2

Assay [8] concerns A-431. The assay can be described thus: Antitumor activity against human A431 xenograft in BALB/c nude mouse at 150 mg/kg, po after 18 days relative control. The assay is classed as functional. In outline:
as §2

Assay [9] relates to Mus musculus. The assay can be described thus: Weight change in human A431 xenografted BALB/c nude mouse at 100 mg/kg, ip after 10 days. The following applies: route intraperitoneal. In kind it is functional. The procedure, abridged: as §3
The subject of assay [10] is Mus musculus. The assay can be described thus: Weight change in intratumorally dosed BALB/c nude mouse bearing human A431 cells at 1 mg/kg after 17 days. In kind it is functional, A-431. In outline: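 A431 was transplanted subcutaneously into BALB/c nude mice. Intratumoral injections of a suspension in 0.5% gum arabic started when tumors reached 100–300 mm3. Injections were given five consecutive days per week for 3 weeks (days 1–5, 8–12, 15–19). Body weight change (g) was recorded on day 17.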

Assay [11] concerns A-431. The assay can be described thus: Antitumor activity against human A431 xenograft in BALB/c nude mouse at 1 mg/kg, ip after 10 days relative control. The assay is classed as functional. To be noted: route intraperitoneal. In outline:
(§4)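 A431 cells implanted subcutaneously into BALB/c nude mice. Dosing began (day 1) once tumors reached 100–300 mm3, given ip as a suspension in 0.5% gum arabic, daily for days 1–10. Tumor length (a) and width (b) were measured 2–3 times weekly; volume = (a×b²)/2. T/C % = (Tn/T1)×100/(Cn/C1), read on day 10. Body weight change was given in g.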

Assay [12] has as its system Mus musculus. The experiment in a line: Weight change in human A431 xenografted BALB/c nude mouse at 1 mg/kg, po after 18 days. The assay is classed as functional. The procedure, abridged: (§5)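 Subcutaneous A431 xenografts in BALB/c nude mice were dosed orally once tumors reached 100–300 mm3 (day 1). Dosing was daily for days 1–10 as a suspension in 0.5% gum arabic. Volume = (a×b²)/2 from calipered length and width. Relative volume T/C % = (Tn/T1)×100/(Cn/C1) and body weight change (g) were assessed 18 days after treatment.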

The test system of assay [13] is A-431. The experiment in a line: Antitumor activity against human A431 xenograft in BALB/c nude mouse at 1 mg/kg, po after 18 days relative control. The assay is classed as functional. The procedure, abridged:
as §5

The subject of assay [14] is Mus musculus. The assay can be described thus: Weight change in human A431 xenografted BALB/c nude mouse at 1 mg/kg, ip after 10 days. In kind it is functional. To be noted: route intraperitoneal. In outline: as §4

As for `Cc1cccc2cc3c(=O)nc(-c4ccccc4)nc-3n(C)c12`, the IC50 was determined as 3980 nM with KB and 700 nM with CCRF-HSB-2.

As for `COc1ccc2c(c1)cc1c(=O)nc(-c3ccccc3)nc-1n2C`, the IC50 in the assay with NCI-H460 was 3100 nM; in the assay on KB it was 500 nM; in the assay with CCRF-HSB-2, 1230 nM; with HCT-116, 2910 nM.

Turning to `COc1ccc2cc3c(=O)nc(-c4ccccc4)nc-3n(C)c2c1`, the half-maximal inhibitory concentration (IC50) stood at 5040 nM in the assay with KB and 2140 nM in the assay on CCRF-HSB-2.

On to `CCn1c2nc(-c3ccccc3)nc(=O)c-2cc2cc(C)ccc21`, for which the concentration for half-maximal inhibition (IC50) with KB was determined as 510 nM; in the assay with CCRF-HSB-2, 730 nM.

As to `COc1ccc2cc3c(=O)nc(-c4ccccc4)nc-3[nH]c2c1`, the IC50 in the assay on KB stood at 62700 nM; in the assay on CCRF-HSB-2, 24400 nM.

For `CCn1c2nc(-c3ccccc3)nc(=O)c-2[n+]([O-])c2ccccc21`, the results for the IC50 with KB and in the assay with CCRF-HSB-2 were 2380 nM and 960 nM, respectively.

With `Cn1c2nc(-c3ccccc3)nc(=O)c-2[n+]([O-])c2ccccc21`, the IC50 in the assay on A-431 [1] was determined as 1310 nM; in the assay on NCI-H460, 2720 nM; in the assay with KB, 1080 nM; in the assay with CCRF-HSB-2 it was 970 nM; in the assay on HCT-116, 1800 nM.

`CC(C)n1c2nc(-c3ccccc3)nc(=O)c-2[n+]([O-])c2ccccc21`: the IC50 was 6050 nM in the assay on NCI-H460, 2180 nM with KB, 980 nM in the assay on CCRF-HSB-2 and 6580 nM in the assay on HCT-116.

Turning to `Cc1ccc2c(c1)[n+]([O-])c1c(=O)nc(-c3ccccc3)nc-1n2C`, the IC50 was found to be 4390 nM in the assay on NCI-H460, 1750 nM in the assay on KB, 500 nM in the assay on CCRF-HSB-2 and 3250 nM in the assay on HCT-116.

Consider `Cc1cccc2cc3c(=O)nc(-c4ccccc4)nc-3[nH]c12`, for which the results for the half-inhibitory concentration (IC50) in the assay on KB and in the assay with CCRF-HSB-2 were > 350000 nM and 299000 nM, respectively.

With `COc1ccc2c(c1)[n+]([O-])c1c(=O)nc(-c3ccccc3)nc-1n2C`, the IC50 in the assay on NCI-H460 is 1330 nM; in the assay on HCT-116, 720 nM.

For the compound `COc1cc2c(c(OC)c1OC)[n+]([O-])c1c(=O)nc(-c3ccccc3)nc-1n2C`, the IC50 is 3720 nM in the assay with NCI-H460 and 3760 nM in the assay with HCT-116.

For `CCn1c2nc(-c3ccccc3)nc(=O)c-2cc2ccccc21`, the IC50 with A-431 [1] came to 760 nM; in the assay with KB it was 2620 nM; in the assay on CCRF-HSB-2, 1790 nM. In addition, the Activity in the assay on A-431 [2] is given as 109%; with Mus musculus [3], -1.6 g.

Take `Cc1ccc2c(c1)cc1c(=O)nc(-c3ccccc3)nc-1n2C`: the IC50 in the assay with A-431 [1] is 2450 nM; in the assay on NCI-H460, 2080 nM; with KB, 1860 nM; with CCRF-HSB-2 it was 1490 nM; with HCT-116 it was 1680 nM.

`Cn1c2nc(-c3ccccc3)nc(=O)c-2cc2ccccc21`: the IC50 with A-431 [1] came to 1440 nM; in the assay on NCI-H460 it was 2230 nM; with KB it was 2330 nM; in the assay on CCRF-HSB-2 it was 11800 nM; in the assay on HCT-116, 2110 nM. Moreover, the Activity in the assay with A-431 [2] is 57.2%; with A-431 [4], 97.6%; in the assay on Mus musculus [5], -0.9 g; in the assay on Mus musculus [6] it was -0.4 g; with Mus musculus [3], 0.1 g; with A-431 [7] it was 53.4%. In addition, the Activity is on record as 51.8% in the assay on A-431 [8] and -1.7 g with Mus musculus [9].

For `Cc1cccc2c1n(C)c1nc(-c3ccccc3)nc(=O)c-1[n+]2[O-]`, the half-maximal inhibitory concentration (IC50) in the assay on KB came to 3280 nM; in the assay on CCRF-HSB-2, 1290 nM.

Consider `CCn1c2nc(-c3ccccc3)nc(=O)c-2[n+]([O-])c2cc(C)ccc21`, for which the half-maximal inhibitory concentration (IC50) worked out at 2970 nM in the assay with KB and 1710 nM with CCRF-HSB-2.

Turning to `O=c1nc(-c2ccccc2)nc2[nH]c3ccccc3cc1-2`, the IC50 in the assay on A-431 [1] is 3880 nM; in the assay with KB, 5120 nM; in the assay with CCRF-HSB-2 it was 3830 nM.

Consider `Nc1ccn([C@@H]2O[C@H](CO)[C@@H](O)[C@@H]2O)c(=O)n1` [CYTARABINE], for which the IC50 is 700 nM in the assay with KB and 150 nM in the assay with CCRF-HSB-2.

Compound `COc1cccc2c1C(=O)c1c(O)c3c(c(O)c1C2=O)C[C@@](O)(C(=O)CO)C[C@@H]3O[C@H]1C[C@H](N)[C@H](O)[C@H](C)O1` [DOXORUBICIN] returned an IC50 with A-431 [1] of 50 nM.

In the case of `CN[C@@H]1C[C@H]2O[C@@](C)([C@@H]1OC)n1c3ccccc3c3c4c(c5c6ccccc6n2c5c31)C(=O)NC4` [STAUROSPORINE], the Activity in the assay with Mus musculus [10] is reported as -0.6 g; with A-431 [11] it was 84.9%; in the assay on Mus musculus [12], -2 g; in the assay on A-431 [13], 72.9%; with Mus musculus [14] it was -1 g.
